Measurements gathered from unrelated publications.
Compare with care: the assays were run in different laboratories.
Target: Mitogen-activated protein kinase 10 (MAPK10, Homo sapiens, UniProt P53779)

| SMILES | assay | conditions | quantity | result |
| --- | --- | --- | --- | --- |
| Cc1c(NC(=O)c2cc(C(N)=O)nc3cc(F)ccc23)c(C(F)(F)F)nn1Cc1ccc(C(C)(C)C)cc1 | cell-free assay, competition with immobilised ligand | 1 µM | remaining binding | 100% |
| COc1cc(Nc2cnc(C#N)c(O[C@H](C)CN(C)C)n2)ncc1-c1cnn(C)c1 | enzyme activity, inhibitor, radiometric | 1 µM | remaining activity | 113% |
| Clc1ccc(Nc2nnc(Cc3ccncc3)c3ccccc23)cc1 | cell-free assay | 0.5 µM | remaining signal | 116% |
| C[C@H](c1ccnc(Nc2nc3ccc(-c4cc(N(C)C)ncn4)cc3[nH]2)c1)N1CCN(C(=O)CC(F)(F)F)CC1 | cell-free assay, competition with immobilised ligand | 0.1 µM | remaining binding | 81% |
| CC/C(=N\NC(=O)NCc1cccc(O)c1)c1ccc(O)c(C)c1O | enzyme activity, inhibitor | 0.1 µM | inhibition | -5% |
| CN1CC(Oc2cnc(C#N)cc2-c2ccn3nc(NC(=O)C4CC4)cc3c2)C1 | enzyme activity, inhibitor | 1 µM | inhibition | 2% |
| FC(F)c1nc2ccccc2n1-c1nc(N2CCOCC2)nc(N2CCOCC2)n1 | enzyme activity, inhibitor | 10 µM | remaining activity | 88% |
| FC(F)(F)Oc1cccc(-c2cnc3ccc(-c4ccncc4)nn23)c1 | enzyme activity, inhibitor, radiometric | 5 µM | activity vs control | 81% |
| Cc1cnc(NC2CCOCC2)nc1-n1cnc(C(=O)NC(CN)c2cc(F)cc(Cl)c2)c1 (stereo not drawn) | enzyme activity, inhibitor, radiometric | 1 µM | remaining activity | 55% |
| Cc1ccc(NC(=O)c2ccc(C)c(C(F)(F)F)c2)cc1C#Cc1nn(C2CCC(O)CC2)c2ncnc(N)c12 (stereo not drawn) | cell-free assay | 10 µM | remaining signal | 40% |
| c1ccc(N2CCN(Cc3nc4ccccc4[nH]3)CC2)nc1 | binding, competition with immobilised ligand | 1 µM | remaining binding | 100% |
| COc1cc(-c2cc(-c3ccc(N4CCNCC4)cc3)cnc2C)cc(OC)c1OC | enzyme activity, inhibitor | 1 µM | inhibition | 3% |
| COc1cc2ncnc(Nc3ccc(Oc4ccccc4)cc3C)c2cc1OC | enzyme activity, inhibitor | 1 µM | inhibition | 5% |
| CC(C)(C)c1nc(-c2cccc(NS(=O)(=O)c3c(F)cccc3F)c2F)c(-c2ccnc(N)n2)s1 | enzyme activity, inhibitor, radiometric | 1 µM | remaining activity | 118% |
| O=C(NC[C@@H]1[C@H]2CN(C(=O)OCc3cc(C(F)(F)F)cc(C(F)(F)F)c3)C[C@@H]12)c1ccc2[nH]nnc2c1 | cell-free assay, competition with immobilised ligand | 1 µM | remaining binding | 90% |
| CC(C)(O)[C@H]1CC[C@H](Nc2ccc3ncc(-c4cccc(C(F)(F)F)c4)n3n2)CC1 | enzyme activity, inhibitor | 1 µM | remaining activity | 107% |
| CNC(=O)c1cc(Oc2ccc(NC(=O)Nc3ccc(Cl)c(C(F)(F)F)c3)cc2)ccn1 | enzyme activity, inhibitor | 0.3 µM | inhibition | 9% |
| O=C1NC(=O)c2cc(Nc3ccc(F)cc3)c(Nc3ccc(F)cc3)cc21 | cell-free assay | 0.5 µM | remaining signal | 97.3% |
| CC(=O)N1CCC(c2ccc(C(=O)NC3=NCCN3)cc2C(F)(F)F)CC1 | cell-free assay, competition with immobilised ligand | 1 µM | remaining binding | 100% |
| Nc1ncnc2c1ncn2[C@@H]1O[C@H](COP(=O)(O)OP(=O)(O)OP(=O)(O)O)[C@@H](O)[C@H]1O | thermal stability, DSF | 2 µM | ΔTm | ~4.6 °C |
| CCS(=O)(=O)c1cc2cc(C[C@@](O)(CC(C)(C)c3ccc(F)cc3C(N)=O)C(F)(F)F)[nH]c2cn1 | cell-free assay, competition with immobilised ligand | 1 µM | remaining binding | 100% |
| Nc1ncnc2occ(-c3ccc(NC(=O)Nc4cc(C(F)(F)F)ccc4F)cc3)c12 | cell-free assay, inhibitor | 20 µM | remaining signal | 1.3% |
| Cc1cc(NC(=O)c2cccc3cc(-c4cccc5[nH]nc(N)c45)ccc23)ccc1F | enzyme activity, inhibitor | 0.1 µM | activity vs control | 102% |
| O=C(Nc1cccnn1)N1CCC(=Cc2cccc(Oc3ccc(C(F)(F)F)cn3)c2)CC1 | cell-free assay, competition with immobilised ligand | 1 µM | remaining binding | 100% |
